Experimental data taken from ChEMBL document CHEMBL1132422, “Synthesis and evaluation of 2-amino-9-(1, 3-dihydroxy-2-propoxymethyl)- 6-fluoropurine mono- and diesters as potential prodrugs of ganciclovir” (J Med Chem, 1999).
Converted amounts (≈) assume the structure as drawn.

Test system: not listed separately
Test: Compound was tested for its half life period at pH 1.2 using HCl/NaCl buffer
Assay type: ADME
Settings: not given
Method in brief: (§1)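 Compound incubated in buffer (HCl/NaCl at pH 1.2; sodium phosphate at pH 6.0, 7.4, 8.0), sampled and analysed by C18 reversed-phase HPLC. Gradient: 10 min 100% 0.1% phosphoric acid, 25 min linear to 45% of 80% MeCN/0.1% phosphoric acid, then 4 min isocratic, at 1 mL/min. UV detection at 245 nm. Half-life derived from remaining parent compound.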

In order of falling half-life:
1. CCC(=O)OCC(COC(=O)CC)OCn1cnc2c(F)nc(N)nc21  1.38 h
2. CC(C)C(=O)OCC(COC(=O)C(C)C)OCn1cnc2c(F)nc(N)nc21  1.23 h
3. CCCC(=O)OCC(CO)OCn1cnc2c(F)nc(N)nc21 (configuration not stated)  1.15 h
4. CC(C)C(=O)OCC(CO)OCn1cnc2c(F)nc(N)nc21 (configuration not stated)  1.08 h
5. CCCC(=O)OCC(COC(=O)CCC)OCn1cnc2c(F)nc(N)nc21  1.08 h
6. CC(=O)OCC(COC(C)=O)OCn1cnc2c(F)nc(N)nc21  1.03 h
7. Nc1nc(F)c2ncn(COC(CO)CO)c2n1  1.03 h
8. CC(=O)OCC(CO)OCn1cnc2c(F)nc(N)nc21 (configuration not stated)  1.02 h
9. CCC(=O)OCC(CO)OCn1cnc2c(F)nc(N)nc21 (configuration not stated)  1 h

Test system: not listed separately
Test: Compound was tested for its half life period at pH 6.0 using Sodium phosphate buffer
Assay type: ADME
Settings: not given
Method in brief: as §1

In order of falling half-life:
1. Nc1nc(F)c2ncn(COC(CO)CO)c2n1  107 days
2. CC(C)C(=O)OCC(CO)OCn1cnc2c(F)nc(N)nc21 (configuration not stated)  56 days
3. CC(=O)OCC(CO)OCn1cnc2c(F)nc(N)nc21 (configuration not stated)  56 days
4. CCCC(=O)OCC(CO)OCn1cnc2c(F)nc(N)nc21 (configuration not stated)  51 days
5. CCCC(=O)OCC(COC(=O)CCC)OCn1cnc2c(F)nc(N)nc21  39 days
6. CCC(=O)OCC(CO)OCn1cnc2c(F)nc(N)nc21 (configuration not stated)  37 days
7. CCC(=O)OCC(COC(=O)CC)OCn1cnc2c(F)nc(N)nc21  35 days
8. CC(=O)OCC(COC(C)=O)OCn1cnc2c(F)nc(N)nc21  30 days
9. CC(C)C(=O)OCC(COC(=O)C(C)C)OCn1cnc2c(F)nc(N)nc21  29 days

Test system: not listed separately
Test: Compound was tested for its half life period at pH 7.4 using Sodium phosphate buffer
Assay type: ADME
Settings: not given
Method in brief: as §1

In order of falling half-life:
1. Nc1nc(F)c2ncn(COC(CO)CO)c2n1  1660 h
2. CC(C)C(=O)OCC(CO)OCn1cnc2c(F)nc(N)nc21 (configuration not stated)  768 h
3. CCCC(=O)OCC(CO)OCn1cnc2c(F)nc(N)nc21 (configuration not stated)  504 h
4. CCC(=O)OCC(CO)OCn1cnc2c(F)nc(N)nc21 (configuration not stated)  408 h
5. CC(=O)OCC(CO)OCn1cnc2c(F)nc(N)nc21 (configuration not stated)  336 h
6. CCCC(=O)OCC(COC(=O)CCC)OCn1cnc2c(F)nc(N)nc21  264 h
7. CC(=O)OCC(COC(C)=O)OCn1cnc2c(F)nc(N)nc21  192 h
8. CC(C)C(=O)OCC(COC(=O)C(C)C)OCn1cnc2c(F)nc(N)nc21  168 h
9. CCC(=O)OCC(COC(=O)CC)OCn1cnc2c(F)nc(N)nc21  168 h

Test system: not listed separately
Test: Compound was tested for its half life period at pH 8.0 using Sodium phosphate buffer
Assay type: ADME
Settings: not given
Method in brief: as §1

In order of falling half-life:
1. Nc1nc(F)c2ncn(COC(CO)CO)c2n1  720 h
2. CC(C)C(=O)OCC(CO)OCn1cnc2c(F)nc(N)nc21 (configuration not stated)  336 h
3. CCCC(=O)OCC(CO)OCn1cnc2c(F)nc(N)nc21 (configuration not stated)  288 h
4. CCC(=O)OCC(CO)OCn1cnc2c(F)nc(N)nc21 (configuration not stated)  168 h
5. CC(=O)OCC(CO)OCn1cnc2c(F)nc(N)nc21 (configuration not stated)  168 h
6. CC(C)C(=O)OCC(COC(=O)C(C)C)OCn1cnc2c(F)nc(N)nc21  120 h
7. CCCC(=O)OCC(COC(=O)CCC)OCn1cnc2c(F)nc(N)nc21  96 h
8. CC(=O)OCC(COC(C)=O)OCn1cnc2c(F)nc(N)nc21  72 h
9. CCC(=O)OCC(COC(=O)CC)OCn1cnc2c(F)nc(N)nc21  48 h

Test system: not listed separately
Test: Compound was tested for solubility in water at 25 degree C
Assay type: ADME
Settings: read-out: S
Method in brief: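 Saturated aqueous solution of compound; UV absorbance at 245 nm compared against a standard curve to give solubility.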

In order of rising solubility:
1. CC(C)C(=O)OCC(COC(=O)C(C)C)OCn1cnc2c(F)nc(N)nc21  400 µg/mL (≈ 1.01 mM)
2. CCCC(=O)OCC(COC(=O)CCC)OCn1cnc2c(F)nc(N)nc21  600 µg/mL (≈ 1.51 mM)
3. CCC(=O)OCC(COC(=O)CC)OCn1cnc2c(F)nc(N)nc21  700 µg/mL (≈ 1.9 mM)
4. CC(=O)OCC(COC(C)=O)OCn1cnc2c(F)nc(N)nc21  4200 µg/mL (≈ 12.3 mM)
5. Nc1nc2c(ncn2COC(CO)CO)c(=O)[nH]1 [GANCICLOVIR]  4300 µg/mL (≈ 16.8 mM)
6. CC(C)C(=O)OCC(CO)OCn1cnc2c(F)nc(N)nc21 (configuration not stated)  5700 µg/mL (≈ 17.4 mM)
7. Nc1nc(F)c2ncn(COC(CO)CO)c2n1  11300 µg/mL (≈ 43.9 mM)
8. CCC(=O)OCC(CO)OCn1cnc2c(F)nc(N)nc21 (configuration not stated)  19000 µg/mL (≈ 60.6 mM)
9. CCCC(=O)OCC(CO)OCn1cnc2c(F)nc(N)nc21 (configuration not stated)  19400 µg/mL (≈ 59.3 mM)
10. CC(=O)OCC(CO)OCn1cnc2c(F)nc(N)nc21 (configuration not stated)  44400 µg/mL (≈ 148 mM)

Test system: HEL 299
Test: In vitro cytotoxicity of the compound (Concentration required to reduce OD value by 50%) in human embryonic lung fibroblast(HEL 299) cells determined by MTT assay.
Assay type: functional
Settings: not given
Method in brief: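 HEL 299 cells seeded at 1 × 10^4 cells/well in EMEM and grown 24 h, then exposed to compound at various concentrations for 4 days at 37 °C, 5% CO2. MTT added for 4 h, formazan dissolved in DMSO, OD read at 540 nm. CC50 from probit dose-response; quadruplicate, repeated twice.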

CCC(=O)OCC(CO)OCn1cnc2c(F)nc(N)nc21 (configuration not stated) and CCCC(=O)OCC(CO)OCn1cnc2c(F)nc(N)nc21 (configuration not stated) cannot be ordered by CC50: greater than 100 µM for the first, greater than 100 µM for the second.

CC(C)C(=O)OCC(COC(=O)C(C)C)OCn1cnc2c(F)nc(N)nc21 and CC(C)C(=O)OCC(CO)OCn1cnc2c(F)nc(N)nc21 (configuration not stated) cannot be ordered by CC50: greater than 100 µM for the first, greater than 100 µM for the second.

CCC(=O)OCC(COC(=O)CC)OCn1cnc2c(F)nc(N)nc21 and CCCC(=O)OCC(COC(=O)CCC)OCn1cnc2c(F)nc(N)nc21 cannot be ordered by CC50: greater than 100 µM for the first, greater than 100 µM for the second.

CC(=O)OCC(COC(C)=O)OCn1cnc2c(F)nc(N)nc21 and CC(=O)OCC(CO)OCn1cnc2c(F)nc(N)nc21 (configuration not stated) cannot be ordered by CC50: greater than 100 µM for the first, greater than 100 µM for the second.

Nc1nc(F)c2ncn(COC(CO)CO)c2n1 and Nc1nc2c(ncn2COC(CO)CO)c(=O)[nH]1 [GANCICLOVIR] cannot be ordered by CC50: greater than 100 µM for the first, greater than 100 µM for the second.

Test system: Human betaherpesvirus 5
Test: In vitro antiviral (HCMV-AD169) activity of the compound (Concentration required to reduce 50% of the plaques) determined by plaque reduction assay.
Assay type: functional, cell-based
Settings: Human betaherpesvirus 5, AD169, HEL 299
Method in brief: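 Confluent cells infected with about 50 PFU HCMV AD-169 per well, 1 h adsorption at 37 °C, 5% CO2. Inoculum replaced with EMEM containing 2% FBS, 1% methyl cellulose and compound at various concentrations. After 10 days, plaques fixed in methanol, stained with crystal violet and counted. EC50 from probit dose-response; quadruplicate, repeated twice.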

CCC(=O)OCC(CO)OCn1cnc2c(F)nc(N)nc21 (configuration not stated) and CCCC(=O)OCC(CO)OCn1cnc2c(F)nc(N)nc21 (configuration not stated) cannot be ordered by EC50: greater than 100 µM for the first, greater than 100 µM for the second.

CC(C)C(=O)OCC(COC(=O)C(C)C)OCn1cnc2c(F)nc(N)nc21 and CC(C)C(=O)OCC(CO)OCn1cnc2c(F)nc(N)nc21 (configuration not stated) cannot be ordered by EC50: greater than 100 µM for the first, greater than 100 µM for the second.

CCC(=O)OCC(COC(=O)CC)OCn1cnc2c(F)nc(N)nc21 and CCCC(=O)OCC(COC(=O)CCC)OCn1cnc2c(F)nc(N)nc21 cannot be ordered by EC50: greater than 100 µM for the first, greater than 100 µM for the second.

CC(=O)OCC(COC(C)=O)OCn1cnc2c(F)nc(N)nc21 and CC(=O)OCC(CO)OCn1cnc2c(F)nc(N)nc21 (configuration not stated) cannot be ordered by EC50: greater than 100 µM for the first, greater than 100 µM for the second.

Compared with Nc1nc(F)c2ncn(COC(CO)CO)c2n1, Nc1nc2c(ncn2COC(CO)CO)c(=O)[nH]1 [GANCICLOVIR] is lower in EC50: greater than 100 µM for the first, 0.63 µM for the second.

Test system: Rattus norvegicus
Test: Total amount of Ganciclovir recovered in the urine over a 48 hr period after an oral dose of 0.1 mmol/kg to male SD rat
Assay type: functional
Settings: not given
Method in brief: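 Single oral dose of 0.1 mmol/kg given to two male Sprague-Dawley rats (200-250 g). Urine collected for 48 h in metabolic cages, and total ganciclovir measured by C18 reversed-phase HPLC.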

In order of rising “Ganciclovir recovered in urine over 48 h (% of dose)” value:
1. Nc1nc2c(ncn2COC(CO)CO)c(=O)[nH]1 [GANCICLOVIR]  3%
2. Nc1nc(F)c2ncn(COC(CO)CO)c2n1  8%
3. CC(C)OCC(COC(C)C)OCn1cnc2cnc(N)nc21 [ROCICLOVIR]  14%
4. CC(=O)OCC(CO)OCn1cnc2c(F)nc(N)nc21 (configuration not stated)  29%
5. CCC(=O)OCC(COC(=O)CC)OCn1cnc2c(F)nc(N)nc21  35%
6. CCCC(=O)OCC(COC(=O)CCC)OCn1cnc2c(F)nc(N)nc21  35%
7. CC(=O)OCC(COC(C)=O)OCn1cnc2c(F)nc(N)nc21  41%
8. CCCC(=O)OCC(CO)OCn1cnc2c(F)nc(N)nc21 (configuration not stated)  41%
9. CC(C)C(=O)OCC(COC(=O)C(C)C)OCn1cnc2c(F)nc(N)nc21  42%
10. CC(C)C(=O)OCC(CO)OCn1cnc2c(F)nc(N)nc21 (configuration not stated)  45%

With CCC(=O)OCC(CO)OCn1cnc2c(F)nc(N)nc21 (configuration not stated) the Dose was 39%.
